Test results published in ChEMBL document CHEMBL2375299, “Synthesis and structure-activity relationships of carboxylic acid derivatives of pyridoxal as P2X receptor antagonists” (Bioorg Med Chem, 2013).
Activity calls are given as the source filed them. The calls are words filed in the database; no cut-off is given here.

Columns and labels:
P2X purinoceptor 7 = molecular target: T1, P2X purinoceptor 7 (Homo sapiens, UniProt Q99572); assay: Antagonist activity at P2X7 receptor (unknown origin)
T1 sequence (Q99572 whole entry): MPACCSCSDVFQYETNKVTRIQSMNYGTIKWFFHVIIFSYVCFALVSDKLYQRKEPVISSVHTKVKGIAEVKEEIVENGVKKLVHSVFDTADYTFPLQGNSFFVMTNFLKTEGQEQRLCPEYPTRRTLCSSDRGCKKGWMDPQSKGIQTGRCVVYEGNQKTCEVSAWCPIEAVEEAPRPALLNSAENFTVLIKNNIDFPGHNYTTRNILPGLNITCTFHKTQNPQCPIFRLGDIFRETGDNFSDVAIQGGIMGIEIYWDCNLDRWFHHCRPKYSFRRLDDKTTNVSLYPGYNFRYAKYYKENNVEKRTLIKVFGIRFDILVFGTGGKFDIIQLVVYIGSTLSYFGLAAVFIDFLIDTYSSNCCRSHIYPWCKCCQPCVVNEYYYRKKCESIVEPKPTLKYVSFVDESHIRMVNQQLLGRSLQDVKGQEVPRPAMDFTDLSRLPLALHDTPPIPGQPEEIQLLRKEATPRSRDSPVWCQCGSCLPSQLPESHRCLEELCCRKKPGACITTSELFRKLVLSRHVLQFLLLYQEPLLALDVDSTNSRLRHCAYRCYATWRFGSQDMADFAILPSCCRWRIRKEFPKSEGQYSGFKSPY

[1] = molecular target: T2, P2X purinoceptor 1 (Mus musculus) (UniProt P51576); assay: Antagonist activity at mouse recombinant P2X1 receptor expressed in Xenopus oocytes assessed as inhibition of ATP-induced ion current at 100 nM incubated for 20 mins prior to ATP-induction by two-electrode voltage clamp assay; type: cell-based; conditions: Oocyte
T2 sequence (whole entry): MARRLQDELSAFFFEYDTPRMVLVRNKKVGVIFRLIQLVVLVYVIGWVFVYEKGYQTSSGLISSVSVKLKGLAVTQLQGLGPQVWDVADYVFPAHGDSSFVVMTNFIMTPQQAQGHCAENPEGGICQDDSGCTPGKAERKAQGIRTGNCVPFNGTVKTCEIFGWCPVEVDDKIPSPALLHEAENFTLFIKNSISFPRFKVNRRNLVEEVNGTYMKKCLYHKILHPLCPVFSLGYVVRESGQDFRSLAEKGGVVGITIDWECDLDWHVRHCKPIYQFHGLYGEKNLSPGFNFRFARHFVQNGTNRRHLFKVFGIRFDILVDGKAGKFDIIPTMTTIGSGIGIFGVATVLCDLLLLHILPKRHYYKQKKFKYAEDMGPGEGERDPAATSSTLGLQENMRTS
In short: (§1)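 Defolliculated Xenopus oocytes were injected with mouse P2X1 or human P2X3 cRNA (40 nL, 1 μg/mL), held 24 h at 18 °C in Barth's solution, then stored at 4 °C for up to 12 days. Two-electrode voltage clamp was run at Vh −70 mV with superfusion of Ringer's solution (pH 7.5, 18 °C). Compound was applied 20 min before 2 μM ATP (60–120 s), followed by 20 min washout. Mean ± SEM, n = 4 oocyte batches.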

[2] = molecular target: T3, P2X purinoceptor 7 (Homo sapiens) (UniProt Q99572); assay: Antagonist activity at human P2X7 receptor expressed in HEK293 cells assessed as inhibition of BzATP-induced ethidium bromide uptake at 10 uM after 120 mins by fluorimetric analysis; type: cell-based
T3 sequence (whole entry): T1 sequence (Q99572 whole entry)
In short: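 HEK293 cells stably expressing hP2X7 were grown in DMEM with 10% FBS, trypsinized and resuspended at 2.5×10^6 cells/mL in HEPES/N-methyl-D-glucamine/KCl/glucose/0.5 mM CaCl2 buffer, pH 7.4, with 100 μM ethidium bromide. Cells were added at 2×10^5 per well to BzATP. After 120 min at 37 °C, ethidium fluorescence was read at ex 530 / em 590 nm.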

[3] = molecular target: T4, P2X purinoceptor 3 (Homo sapiens) (UniProt P56373); assay: Antagonist activity at human recombinant P2X3 receptor expressed in Xenopus oocytes assessed as inhibition of ATP-induced ion current at 100 nM incubated for 20 mins prior to ATP-induction by two-electrode voltage clamp assay; type: cell-based; conditions: Oocyte; in short: as §1
T4 sequence (whole entry): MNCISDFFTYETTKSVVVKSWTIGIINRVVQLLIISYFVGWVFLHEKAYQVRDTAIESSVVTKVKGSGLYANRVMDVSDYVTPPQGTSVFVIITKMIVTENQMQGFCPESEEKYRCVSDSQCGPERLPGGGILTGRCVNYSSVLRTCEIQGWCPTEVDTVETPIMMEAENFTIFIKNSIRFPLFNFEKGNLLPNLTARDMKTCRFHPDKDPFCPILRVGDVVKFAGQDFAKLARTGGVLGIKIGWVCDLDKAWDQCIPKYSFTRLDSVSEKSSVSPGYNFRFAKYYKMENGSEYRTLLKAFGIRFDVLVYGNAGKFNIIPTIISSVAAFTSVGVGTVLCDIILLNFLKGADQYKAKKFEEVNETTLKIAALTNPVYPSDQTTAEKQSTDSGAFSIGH

[4] = molecular target: T2, P2X purinoceptor 1 (Mus musculus); assay: Antagonist activity at mouse recombinant P2X1 receptor expressed in Xenopus oocytes assessed as inhibition of ATP-induced ion current at 10 uM incubated for 20 mins prior to ATP-induction by two-electrode voltage clamp assay; type: cell-based; conditions: Oocyte; in short: as §1
[5] = molecular target: T4, P2X purinoceptor 3 (Homo sapiens); assay: Antagonist activity at human recombinant P2X3 receptor expressed in Xenopus oocytes assessed as inhibition of ATP-induced ion current at 10 uM incubated for 20 mins prior to ATP-induction by two-electrode voltage clamp assay; type: cell-based; conditions: Oocyte; in short: as §1
P2X purinoceptor 3 = molecular target: T5, P2X purinoceptor 3 (Homo sapiens, UniProt P56373); assay: Antagonist activity at human recombinant P2X3 receptor expressed in Xenopus oocytes assessed as inhibition of ATP-induced ion current incubated for 20 mins prior to ATP-induction by two-electrode voltage clamp assay; type: cell-based, Oocyte; in short: as §1
T5 sequence (P56373 whole entry): T4 sequence (whole entry)

[6] = Selectivity ratio of IC50 for mouse recombinant P2X1 receptor to IC50 for human recombinant P2X3 receptor
P2X purinoceptor 1 [7] = molecular target: T6, P2X purinoceptor 1 (Mus musculus, UniProt P51576); assay: (§2) Antagonist activity at mouse recombinant P2X1 receptor expressed in Xenopus oocytes assessed as inhibition of ATP-induced ion current incubated for 20 mins prior to ATP-induction by two-electrode voltage clamp assay; type: cell-based, Oocyte; in short: as §1
T6 sequence (P51576 whole entry): T2 sequence (whole entry)

[8] = molecular target: T2, P2X purinoceptor 1 (Mus musculus); assay: Antagonist activity at mouse recombinant P2X1 receptor expressed in Xenopus oocytes assessed as inhibition of ATP-induced ion current incubated for 20 mins prior to ATP-induction measured after compound washout by two-electrode voltage clamp assay; type: cell-based; conditions: Oocyte
In short: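 Oocytes expressing mP2X1 were superfused with compound for 20 min before 2 μM ATP. Reversibility was checked by recording the ATP current after washout (20 min wash between ATP applications). Recordings used two-electrode voltage clamp at −70 mV in Ringer's solution, pH 7.5, 18 °C.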

[9] = molecular target: T2, P2X purinoceptor 1 (Mus musculus); assay: as §2; type: cell-based; conditions: Oocyte; in short: as §1
P2X purinoceptor 1 [10] = molecular target: T7, P2X purinoceptor 1 (Homo sapiens, UniProt P51575); assay: Antagonist activity at P2X1 receptor (unknown origin)
T7 sequence (P51575 whole entry): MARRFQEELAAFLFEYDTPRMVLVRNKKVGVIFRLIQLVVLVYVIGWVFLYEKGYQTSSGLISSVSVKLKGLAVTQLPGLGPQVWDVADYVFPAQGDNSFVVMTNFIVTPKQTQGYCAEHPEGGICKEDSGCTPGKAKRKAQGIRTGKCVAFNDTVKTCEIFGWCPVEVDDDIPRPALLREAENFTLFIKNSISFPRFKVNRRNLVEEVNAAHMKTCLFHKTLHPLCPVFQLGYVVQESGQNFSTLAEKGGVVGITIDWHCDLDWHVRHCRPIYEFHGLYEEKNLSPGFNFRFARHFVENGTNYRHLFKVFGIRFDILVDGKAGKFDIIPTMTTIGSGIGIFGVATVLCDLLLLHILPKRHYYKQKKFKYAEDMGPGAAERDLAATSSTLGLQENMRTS

| inhibition [1] | inhibition [2] | inhibition [3] | inhibition [4] | inhibition [5] | SMILES | other results |
| --- | --- | --- | --- | --- | --- | --- |
| – | – | – | – | – | Cc1nc(/N=N/c2ccc(C(=O)O)cc2)c(COP(=O)(O)O)c(C=O)c1O | IC50 (P2X purinoceptor 7): 600 nM |
| 51.7% | < 50% | 25.7% | – | – | Cc1nc(/N=N/c2ccc(C(=O)O)cc2)c(CCC(=O)O)c(C(=O)O)c1O | – |
| – | – | – | – | – | Cc1nc(/N=N/c2cc(S(=O)(=O)O)c3cc([N+](=O)[O-])cc(S(=O)(=O)O)c3c2)c(COP(=O)(O)O)c(C=O)c1O | IC50 (P2X purinoceptor 7): 600 nM |
| 41.8% | < 50% | 46.5% | – | – | Cc1nc(/N=N/c2ccc(S(=O)(=O)O)cc2)c(CCC(=O)O)c(C=O)c1O | – |
| – | – | – | 7.4% | 9.3% | Cc1ncc(/C=C/C(=O)O)c(C=O)c1O | – |
| – | – | – | inactive | inactive | Cc1ncc(/C=C/C(=O)O)c(C(=O)O)c1O | – |
| – | – | – | 14.8% | 15.2% | Cc1ncc(CCC(=O)O)c(C(=O)O)c1O | – |
| – | – | – | 19.5% | 22.3% | Cc1ncc(CCC(=O)O)c(C=O)c1O | – |
| – | – | – | inactive | inactive | Cc1ncc(CN(CCC(=O)O)Cc2ccccc2)c(C=O)c1O | – |
| – | – | – | – | – | Cc1nc(/N=N/c2cc(S(=O)(=O)O)ccc2S(=O)(=O)O)c(COP(=O)(O)O)c(C=O)c1O [ISOPPADS] | IC50 (P2X purinoceptor 3): 96.2 nM; Ratio IC50 [6]: 0.3; IC50 (P2X purinoceptor 1 [7]): 30.7 nM |
| 58.6% | < 50% | 40.1% | – | – | Cc1nc(/N=N/c2cc(S(=O)(=O)O)ccc2S(=O)(=O)O)c(CCC(=O)O)c(C=O)c1O | Ratio IC50 [6]: 0.7; inhibition [8]: inactive; inhibition [9]: Dose-dependent effect |
| 57.6% | < 50% | 37.6% | – | – | Cc1nc(/N=N/c2ccc(S(=O)(=O)O)cc2)c(CCC(=O)O)c(C(=O)O)c1O | – |
| – | – | – | 13.2% | 20.1% | Cc1ncc(COP(=O)(O)O)c(C=O)c1O [PYRIDOXAL PHOSPHATE ANHYDROUS] | IC50 (P2X purinoceptor 1 [10]): 10000 nM |
| – | – | – | inactive | inactive | Cc1ncc(CN(CCC(=O)O)Cc2ccccc2)c(C(=O)O)c1O | – |
| 60.2% | < 50% | 45.7% | – | – | Cc1nc(/N=N/c2cc(S(=O)(=O)O)ccc2S(=O)(=O)O)c(CCC(=O)O)c(C(=O)O)c1O | – |
| 48.5% | < 50% | 56.3% | – | – | Cc1nc(/N=N/c2ccc(C(=O)O)cc2)c(CCC(=O)O)c(C=O)c1O | Ratio IC50 [6]: 1.6 |
